biological target: T1, Tyrosinase (Mus musculus) (UniProt P11344); details: 400 uM
T1 sequence (whole entry): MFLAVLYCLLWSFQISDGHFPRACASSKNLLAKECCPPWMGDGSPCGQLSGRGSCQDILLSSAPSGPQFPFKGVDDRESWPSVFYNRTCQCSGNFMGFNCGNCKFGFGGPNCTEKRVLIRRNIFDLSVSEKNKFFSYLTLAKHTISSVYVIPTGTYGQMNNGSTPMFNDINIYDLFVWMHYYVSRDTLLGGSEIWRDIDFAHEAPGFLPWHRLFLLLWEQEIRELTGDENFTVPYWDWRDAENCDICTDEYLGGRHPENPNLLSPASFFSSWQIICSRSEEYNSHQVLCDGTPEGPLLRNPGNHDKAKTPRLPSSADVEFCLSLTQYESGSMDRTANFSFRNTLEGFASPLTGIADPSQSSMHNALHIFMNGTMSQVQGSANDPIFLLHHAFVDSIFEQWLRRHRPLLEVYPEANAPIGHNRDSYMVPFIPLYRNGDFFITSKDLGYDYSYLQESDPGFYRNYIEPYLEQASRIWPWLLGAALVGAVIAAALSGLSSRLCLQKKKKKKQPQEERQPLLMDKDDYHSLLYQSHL

| SMILES | inhibition |
| --- | --- |
| OC[C@H]1O[C@@H](Oc2ccc(O)cc2)[C@H](O)[C@@H](O)[C@@H]1O | 42.6% |

test system: not listed separately; assay: Antioxidant activity assessed as DPPH radical scavenging activity at 1 mM after 30 mins under dark condition relative to untreated control; format: functional; details: not given
Procedure, shortened: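 Test compounds dissolved in DMSO, mixed 1:9 (v/v) with 0.2 mM DPPH in methanol to a tested level of 1 mM. Incubated 30 min in the dark. Absorbance read at 517 nm. Scavenging % = (Ac−As)×100/Ac against untreated control. L-ascorbic acid used as positive control. Triplicate.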

| SMILES | inhibition |
| --- | --- |
| COc1ccc(/C=C(/C(=O)O)c2ccccc2)cc1 | 5.68% |
| COc1cc(/C=C(/C(=O)O)c2ccccc2)ccc1O | 81.6% |
| O=C(O)/C(=C/c1ccc(O)c(O)c1)c1ccccc1 | 83.7% |
| O=C(O)/C(=C/c1cccc(O)c1)c1ccccc1 | 12.4% |
| Cc1cc(/C=C(/C(=O)O)c2ccccc2)ccc1O | 78.1% |
| O=C(O)/C(=C/c1ccc(O)cc1O)c1ccccc1 | 52.1% |
| O=C(O)/C(=C/c1ccccc1O)c1ccccc1 | 4.43% |
| COc1ccc(/C=C(/C(=O)O)c2ccccc2)cc1O | 24% |
| O=C(O)/C(=C/c1ccc(O)cc1)c1ccccc1 | 6.04% |
| O=C(O)/C(=C\c1cc(Br)c(O)c(Br)c1)c1ccccc1 | 11.6% |
| COc1ccc(/C=C(/C(=O)O)c2ccccc2)cc1OC | 10.2% |
| O=C1O[C@H]([C@@H](O)CO)C(O)=C1O | 84.6% |
| O=C(O)/C(=C/c1cc(Br)c(O)c(Br)c1)c1ccccc1 | 23.9% |
| COc1cc(/C=C(/C(=O)O)c2ccccc2)cc(OC)c1O | 85% |
| O=C(O)/C(=C/c1ccc(O)c(Br)c1)c1ccccc1 | 19.4% |
| CCOc1cc(/C=C(/C(=O)O)c2ccccc2)ccc1O | 43.6% |

test system: B16-F10; assay: Cytotoxicity against mouse B16F10 cells assessed as reduction in cell viability at 5 to 10 uM incubated for 24 hrs by WST8 assay; format: cell-based; details: b16-f10, 24 h
Procedure, shortened: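 B16F10 cells seeded at 5x10^4 per well in DMEM with 10% FBS and penicillin/streptomycin, 37 °C, 5% CO2, and grown 24 h. Exposed to 0, 5, 10 or 25 µM for 24 h. WST-8 reagent added for 1 h, OD read at 450 nm. Viability expressed as % of untreated cells. Three repeats.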

| SMILES | Activity |
| --- | --- |
| O=C(O)/C(=C/c1ccc(O)cc1O)c1ccccc1 | Non-Toxic |

biological target: T1, Tyrosinase (Mus musculus); assay: Inhibition of tyrosinase in alpha-MSH-stimulated mouse B16F10 cells incubated for 24 hrs relative to untreated control; details: not given
Procedure, shortened: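 B16F10 cells seeded at 5x10^4 per well and grown 24 h at 37 °C, 5% CO2. […] Cells PBS-washed, lysed in PMSF/Triton X-100 buffer, frozen at −80 °C, spun 12,000 rpm 4 °C. Supernatant incubated with L-dopa 30 min at 37 °C, OD read at 500 nm. Triplicate.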

| SMILES | inhibition |
| --- | --- |
| O=C(O)/C(=C/c1ccc(O)cc1O)c1ccccc1 | Dose-dependent effect |
